Source: ChEMBL document CHEMBL5653631, “A Potent and Selective ULK1 Inhibitor Suppresses Autophagy and Sensitizes Cancer Cells to Nutrient Stress” (iScience, 2018)

Tests used:
[1] = molecular target: Fibroblast growth factor receptor 1 (Homo sapiens) (UniProt P11362); test: Inhibition of human recombinant FGFR1 at 40 nM in presence of ATP by radiometric assay relative to control
[2] = molecular target: Tyrosine-protein kinase receptor UFO (Homo sapiens) (UniProt P30530); test: Inhibition of human recombinant AXL at 40 nM related to control ULK1
Summary of the method: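 Radiometric activity assays in a panel of 327 human recombinant kinases, each run in duplicate at one inhibitor concentration. Activity remaining is expressed as percent of vehicle control, and percent inhibition is calculated as 100% minus percent activity remaining.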

[3] = molecular target: Epithelial discoidin domain-containing receptor 1 (Homo sapiens) (UniProt Q08345); test: Inhibition of human recombinant DDR1 at 40 nM related to control ULK1
[4] = molecular target: T1, Serine/threonine-protein kinase ULK2 (Homo sapiens) (UniProt Q8IYT8); test: Inhibition of human recombinant ULK2 at 40 nM related to control ULK1
T1 sequence (whole entry): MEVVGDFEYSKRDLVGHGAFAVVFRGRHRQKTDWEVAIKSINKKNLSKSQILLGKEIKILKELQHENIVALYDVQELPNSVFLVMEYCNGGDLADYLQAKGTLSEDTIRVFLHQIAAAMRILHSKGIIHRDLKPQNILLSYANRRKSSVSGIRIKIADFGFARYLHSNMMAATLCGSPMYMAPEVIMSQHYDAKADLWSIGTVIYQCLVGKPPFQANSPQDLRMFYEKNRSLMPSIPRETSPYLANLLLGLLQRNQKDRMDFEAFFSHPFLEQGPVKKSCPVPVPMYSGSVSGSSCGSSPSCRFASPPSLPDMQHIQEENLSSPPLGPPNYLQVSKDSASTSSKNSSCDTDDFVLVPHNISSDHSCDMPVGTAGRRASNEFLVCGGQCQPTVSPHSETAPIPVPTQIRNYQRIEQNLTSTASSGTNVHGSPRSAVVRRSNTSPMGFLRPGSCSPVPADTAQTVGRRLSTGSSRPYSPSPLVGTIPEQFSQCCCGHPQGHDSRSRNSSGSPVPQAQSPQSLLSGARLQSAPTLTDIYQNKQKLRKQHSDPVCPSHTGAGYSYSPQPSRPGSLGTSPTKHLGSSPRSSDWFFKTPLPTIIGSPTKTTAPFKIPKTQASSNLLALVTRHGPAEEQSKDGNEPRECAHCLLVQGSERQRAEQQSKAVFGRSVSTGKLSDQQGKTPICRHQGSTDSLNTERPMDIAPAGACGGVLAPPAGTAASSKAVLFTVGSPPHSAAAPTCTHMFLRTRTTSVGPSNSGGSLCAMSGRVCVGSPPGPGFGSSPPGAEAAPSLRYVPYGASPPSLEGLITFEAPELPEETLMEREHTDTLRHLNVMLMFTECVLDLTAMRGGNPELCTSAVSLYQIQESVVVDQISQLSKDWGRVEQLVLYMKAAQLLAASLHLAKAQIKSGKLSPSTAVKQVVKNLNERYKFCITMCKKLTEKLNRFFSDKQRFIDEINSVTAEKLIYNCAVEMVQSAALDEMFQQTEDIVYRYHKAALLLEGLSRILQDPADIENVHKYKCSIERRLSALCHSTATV

[5] = molecular target: Wee1-like protein kinase (Homo sapiens) (UniProt P30291); test: Inhibition of human recombinant Wee1 at 40 nM related to control ULK1
[6] = molecular target: T2, Inhibitor of nuclear factor kappa-B kinase subunit alpha (Homo sapiens) (UniProt O15111); test: Inhibition of human recombinant IKKa at 500 nM in presence of ATP by radiometric assay relative to control
T2 sequence (whole entry): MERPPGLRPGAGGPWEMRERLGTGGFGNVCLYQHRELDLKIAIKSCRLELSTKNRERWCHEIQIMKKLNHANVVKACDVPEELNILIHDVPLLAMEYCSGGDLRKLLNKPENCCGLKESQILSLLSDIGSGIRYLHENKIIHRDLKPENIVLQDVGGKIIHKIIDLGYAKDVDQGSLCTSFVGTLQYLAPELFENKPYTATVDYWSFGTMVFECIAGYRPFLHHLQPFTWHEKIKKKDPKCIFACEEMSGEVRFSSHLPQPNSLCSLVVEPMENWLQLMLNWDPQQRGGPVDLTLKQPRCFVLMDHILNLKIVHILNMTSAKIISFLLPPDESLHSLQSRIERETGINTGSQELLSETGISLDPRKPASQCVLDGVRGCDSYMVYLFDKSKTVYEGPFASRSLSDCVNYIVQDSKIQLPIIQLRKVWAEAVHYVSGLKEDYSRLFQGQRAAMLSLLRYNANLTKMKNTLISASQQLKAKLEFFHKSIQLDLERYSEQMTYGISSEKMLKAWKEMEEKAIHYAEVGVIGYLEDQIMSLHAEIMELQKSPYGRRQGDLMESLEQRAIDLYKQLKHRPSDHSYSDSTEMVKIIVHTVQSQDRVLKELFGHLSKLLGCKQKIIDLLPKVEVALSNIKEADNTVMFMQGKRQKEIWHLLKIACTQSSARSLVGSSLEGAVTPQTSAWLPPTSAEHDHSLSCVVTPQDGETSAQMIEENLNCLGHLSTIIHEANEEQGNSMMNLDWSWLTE

[7] = molecular target: cAMP-dependent protein kinase catalytic subunit alpha (Homo sapiens) (UniProt P17612); test: Inhibition of human recombinant PKACalpha at 500 nM in presence of ATP by radiometric assay relative to control
[8] = molecular target: Proto-oncogene tyrosine-protein kinase Src (Homo sapiens) (UniProt P12931); test: Inhibition of human recombinant SRC at 500 nM in presence of ATP by radiometric assay relative to control
[9] = molecular target: Mitogen-activated protein kinase 8 (Homo sapiens) (UniProt P45983); test: Inhibition of human recombinant JNK1 at 500 nM related to control ULK1
[10] = molecular target: Serine/threonine-protein kinase PAK 3 (Homo sapiens) (UniProt O75914); test: Inhibition of human recombinant PAK3 at 500 nM related to control ULK1
[11] = molecular target: Maternal embryonic leucine zipper kinase (Homo sapiens) (UniProt Q14680); test: Inhibition of human recombinant MELK at 15 nM in presence of ATP by radiometric assay relative to control
[12] = molecular target: Death-associated protein kinase 2 (Homo sapiens) (UniProt Q9UIK4); test: Inhibition of human recombinant DAPK2 at 15 nM related to control ULK1
Chain of Death-associated protein kinase 2 (Homo sapiens) (Q9UIK4 whole entry, looked up): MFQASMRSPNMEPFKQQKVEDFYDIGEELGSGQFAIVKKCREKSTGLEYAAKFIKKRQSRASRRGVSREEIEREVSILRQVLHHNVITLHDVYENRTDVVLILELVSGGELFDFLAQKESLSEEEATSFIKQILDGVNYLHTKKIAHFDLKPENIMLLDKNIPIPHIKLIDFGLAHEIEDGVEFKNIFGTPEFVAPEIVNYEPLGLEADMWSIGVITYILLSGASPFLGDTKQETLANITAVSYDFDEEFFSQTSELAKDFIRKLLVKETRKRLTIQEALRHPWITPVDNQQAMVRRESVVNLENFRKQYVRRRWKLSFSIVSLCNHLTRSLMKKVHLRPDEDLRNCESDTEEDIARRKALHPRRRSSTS

Chain of Proto-oncogene tyrosine-protein kinase Src (Homo sapiens) (P12931 2-536 limits assumed): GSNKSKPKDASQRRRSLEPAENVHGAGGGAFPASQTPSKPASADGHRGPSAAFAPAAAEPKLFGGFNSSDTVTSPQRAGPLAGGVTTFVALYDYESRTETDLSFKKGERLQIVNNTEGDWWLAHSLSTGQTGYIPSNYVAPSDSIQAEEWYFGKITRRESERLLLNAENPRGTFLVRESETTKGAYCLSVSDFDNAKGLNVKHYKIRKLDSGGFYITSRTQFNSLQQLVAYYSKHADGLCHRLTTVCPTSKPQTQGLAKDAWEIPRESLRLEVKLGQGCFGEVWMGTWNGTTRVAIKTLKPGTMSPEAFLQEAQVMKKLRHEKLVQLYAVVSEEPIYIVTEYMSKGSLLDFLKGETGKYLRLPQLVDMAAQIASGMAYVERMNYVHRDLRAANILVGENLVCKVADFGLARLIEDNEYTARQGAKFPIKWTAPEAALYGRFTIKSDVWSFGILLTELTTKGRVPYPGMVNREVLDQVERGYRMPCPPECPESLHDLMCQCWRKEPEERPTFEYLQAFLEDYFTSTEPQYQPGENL
Chain of Tyrosine-protein kinase receptor UFO (Homo sapiens) (P30530 whole entry): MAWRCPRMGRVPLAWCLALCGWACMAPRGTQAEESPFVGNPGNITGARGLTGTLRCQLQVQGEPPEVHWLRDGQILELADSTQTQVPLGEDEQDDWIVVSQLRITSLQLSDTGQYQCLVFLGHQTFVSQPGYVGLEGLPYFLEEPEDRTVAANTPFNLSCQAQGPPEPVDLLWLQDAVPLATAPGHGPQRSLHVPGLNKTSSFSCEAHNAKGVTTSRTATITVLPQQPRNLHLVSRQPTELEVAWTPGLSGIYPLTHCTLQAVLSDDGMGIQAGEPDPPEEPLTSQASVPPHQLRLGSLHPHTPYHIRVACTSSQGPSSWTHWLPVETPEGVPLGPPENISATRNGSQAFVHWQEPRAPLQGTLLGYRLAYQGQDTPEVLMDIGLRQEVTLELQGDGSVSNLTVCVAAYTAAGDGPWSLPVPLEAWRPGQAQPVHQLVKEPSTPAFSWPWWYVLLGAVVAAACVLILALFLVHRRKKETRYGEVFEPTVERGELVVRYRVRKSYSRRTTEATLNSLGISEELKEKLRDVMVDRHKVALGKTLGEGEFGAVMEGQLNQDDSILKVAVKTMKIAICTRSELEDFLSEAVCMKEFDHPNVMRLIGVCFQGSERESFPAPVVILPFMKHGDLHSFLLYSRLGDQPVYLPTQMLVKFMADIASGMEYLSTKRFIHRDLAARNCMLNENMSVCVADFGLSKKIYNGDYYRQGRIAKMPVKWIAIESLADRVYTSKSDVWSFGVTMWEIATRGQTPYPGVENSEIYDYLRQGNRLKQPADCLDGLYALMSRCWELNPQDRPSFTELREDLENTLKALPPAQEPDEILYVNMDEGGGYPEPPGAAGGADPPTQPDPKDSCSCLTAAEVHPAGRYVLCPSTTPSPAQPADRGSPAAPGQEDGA
Chain of Fibroblast growth factor receptor 1 (Homo sapiens) (P11362 22-822 limits assumed): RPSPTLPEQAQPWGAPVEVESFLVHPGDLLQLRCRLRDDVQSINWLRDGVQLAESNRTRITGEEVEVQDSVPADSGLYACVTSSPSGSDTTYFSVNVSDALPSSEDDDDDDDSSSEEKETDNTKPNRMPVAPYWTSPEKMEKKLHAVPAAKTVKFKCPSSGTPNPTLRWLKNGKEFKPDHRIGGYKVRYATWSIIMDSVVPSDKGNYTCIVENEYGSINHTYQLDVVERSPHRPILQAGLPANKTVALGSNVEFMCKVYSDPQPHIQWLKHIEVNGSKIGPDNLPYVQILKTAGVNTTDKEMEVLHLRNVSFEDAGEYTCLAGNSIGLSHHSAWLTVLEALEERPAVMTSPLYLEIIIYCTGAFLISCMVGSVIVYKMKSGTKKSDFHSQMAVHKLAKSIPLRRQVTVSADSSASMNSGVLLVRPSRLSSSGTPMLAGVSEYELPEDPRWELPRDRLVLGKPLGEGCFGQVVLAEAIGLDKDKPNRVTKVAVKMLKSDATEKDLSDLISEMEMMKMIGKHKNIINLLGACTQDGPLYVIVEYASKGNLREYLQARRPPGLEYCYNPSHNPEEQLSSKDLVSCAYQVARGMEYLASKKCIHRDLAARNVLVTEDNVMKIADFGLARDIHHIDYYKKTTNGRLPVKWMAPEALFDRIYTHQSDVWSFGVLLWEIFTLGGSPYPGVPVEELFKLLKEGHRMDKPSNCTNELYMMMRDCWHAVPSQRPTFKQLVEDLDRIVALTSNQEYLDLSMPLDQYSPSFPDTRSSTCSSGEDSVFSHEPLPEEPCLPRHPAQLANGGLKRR
Chain of Mitogen-activated protein kinase 8 (Homo sapiens) (P45983 whole entry): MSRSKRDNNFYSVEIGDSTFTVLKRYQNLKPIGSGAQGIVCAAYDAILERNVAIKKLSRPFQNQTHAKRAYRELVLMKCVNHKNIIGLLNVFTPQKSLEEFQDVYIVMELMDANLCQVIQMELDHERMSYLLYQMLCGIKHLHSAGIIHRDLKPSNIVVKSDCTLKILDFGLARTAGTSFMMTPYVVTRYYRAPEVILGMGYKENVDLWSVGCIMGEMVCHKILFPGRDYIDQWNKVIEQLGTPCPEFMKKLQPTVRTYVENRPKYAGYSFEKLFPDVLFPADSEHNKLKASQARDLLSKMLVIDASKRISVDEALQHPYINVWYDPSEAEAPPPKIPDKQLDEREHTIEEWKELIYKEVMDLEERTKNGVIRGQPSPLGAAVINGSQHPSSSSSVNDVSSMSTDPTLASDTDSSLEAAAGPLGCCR
Chain of Maternal embryonic leucine zipper kinase (Homo sapiens) (Q14680 whole entry, looked up): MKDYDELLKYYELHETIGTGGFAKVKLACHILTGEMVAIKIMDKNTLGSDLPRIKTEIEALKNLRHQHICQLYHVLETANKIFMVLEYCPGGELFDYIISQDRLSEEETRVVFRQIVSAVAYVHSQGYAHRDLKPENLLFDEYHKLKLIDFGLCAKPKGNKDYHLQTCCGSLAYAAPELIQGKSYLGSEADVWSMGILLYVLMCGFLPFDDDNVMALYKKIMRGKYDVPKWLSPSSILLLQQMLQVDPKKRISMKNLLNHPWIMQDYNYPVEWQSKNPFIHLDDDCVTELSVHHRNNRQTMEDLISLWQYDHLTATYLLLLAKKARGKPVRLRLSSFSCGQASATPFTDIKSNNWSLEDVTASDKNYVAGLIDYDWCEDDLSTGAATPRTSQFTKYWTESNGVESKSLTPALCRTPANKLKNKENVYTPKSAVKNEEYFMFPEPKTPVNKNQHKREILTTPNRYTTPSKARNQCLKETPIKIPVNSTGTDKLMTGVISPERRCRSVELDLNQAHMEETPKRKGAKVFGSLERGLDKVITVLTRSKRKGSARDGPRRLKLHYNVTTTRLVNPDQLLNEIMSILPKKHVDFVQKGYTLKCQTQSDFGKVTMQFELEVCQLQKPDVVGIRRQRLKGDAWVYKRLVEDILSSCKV
Chain of Wee1-like protein kinase (Homo sapiens) (P30291 whole entry, looked up): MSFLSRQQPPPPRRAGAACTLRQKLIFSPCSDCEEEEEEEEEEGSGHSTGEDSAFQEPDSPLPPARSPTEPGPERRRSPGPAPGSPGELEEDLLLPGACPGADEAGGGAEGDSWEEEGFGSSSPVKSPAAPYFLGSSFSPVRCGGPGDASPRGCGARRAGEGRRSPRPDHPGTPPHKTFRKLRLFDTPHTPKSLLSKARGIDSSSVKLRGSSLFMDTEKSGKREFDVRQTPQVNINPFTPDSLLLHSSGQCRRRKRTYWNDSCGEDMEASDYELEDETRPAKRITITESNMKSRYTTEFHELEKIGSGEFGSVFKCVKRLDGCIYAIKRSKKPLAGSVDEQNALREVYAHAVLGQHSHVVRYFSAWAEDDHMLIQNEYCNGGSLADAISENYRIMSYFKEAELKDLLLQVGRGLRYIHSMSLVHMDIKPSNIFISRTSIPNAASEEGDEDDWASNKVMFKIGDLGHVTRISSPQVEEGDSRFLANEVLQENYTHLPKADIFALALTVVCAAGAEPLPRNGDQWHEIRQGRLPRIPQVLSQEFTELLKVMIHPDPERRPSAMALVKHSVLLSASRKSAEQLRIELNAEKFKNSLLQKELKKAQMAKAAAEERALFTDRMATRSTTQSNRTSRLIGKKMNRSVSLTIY
Chain of Serine/threonine-protein kinase PAK 3 (Homo sapiens) (O75914 whole entry, looked up): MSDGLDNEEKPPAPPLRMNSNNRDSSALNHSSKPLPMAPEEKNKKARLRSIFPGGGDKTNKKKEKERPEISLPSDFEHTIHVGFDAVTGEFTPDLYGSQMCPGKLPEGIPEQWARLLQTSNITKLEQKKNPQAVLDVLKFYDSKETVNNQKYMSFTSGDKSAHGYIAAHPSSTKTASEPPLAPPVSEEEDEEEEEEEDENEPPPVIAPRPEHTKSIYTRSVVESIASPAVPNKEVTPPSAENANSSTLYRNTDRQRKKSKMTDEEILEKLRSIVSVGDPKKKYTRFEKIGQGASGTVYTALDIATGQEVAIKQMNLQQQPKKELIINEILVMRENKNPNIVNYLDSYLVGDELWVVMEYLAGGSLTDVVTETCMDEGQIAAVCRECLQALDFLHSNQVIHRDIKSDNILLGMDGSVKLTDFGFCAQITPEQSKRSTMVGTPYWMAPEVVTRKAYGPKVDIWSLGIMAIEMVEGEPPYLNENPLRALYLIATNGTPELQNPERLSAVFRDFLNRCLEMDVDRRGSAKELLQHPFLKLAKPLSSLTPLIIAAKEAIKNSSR

O=C(N[C@@H](C1CC1)C(F)(F)F)c1cc(-c2cnn3cc(-c4ccc(F)cc4)cnc23)cs1
inhibition [1]: 0%
fold change (FC) [2]: 0.07
fold change (FC) [3]: 0.25
fold change (FC) [4]: 0.63
fold change (FC) [5]: 0.01

CNC(=O)c1ccccc1Oc1nc(Nc2cc(OC)c(OC)c(OC)c2)ncc1Br
inhibition [6]: 2%
inhibition [7]: 0%
inhibition [8]: 19%
fold change (FC) [9]: 0.01
fold change (FC) [10]: 0.12

CC(C)[C@H](NC(=O)c1cc(-c2cnn3cc(-c4ccc(OCCN5CCCCC5)cc4)cnc23)cs1)C(F)(F)F
inhibition [11]: 67%
fold change (FC) [12]: 0.07
